By pIC50 is commonly meant −log10 of the IC50, conventionally taken in molar units. The low end stands for a large IC50, the high end for a small IC50.

Data on 16 compounds can be found in ChEMBL document CHEMBL1129519, “Optimal recognition of neutral endopeptidase and angiotensin-converting enzyme active sites by mercaptoacyldipeptides as a means to design potent dual inhibitors” (J Med Chem, 1996).

pIC50: −log10 of the molar value.

For assay [1], the target named is T1, Angiotensin-converting enzyme (Rattus norvegicus, UniProt P47820).
T1 sequence (P47820 whole entry): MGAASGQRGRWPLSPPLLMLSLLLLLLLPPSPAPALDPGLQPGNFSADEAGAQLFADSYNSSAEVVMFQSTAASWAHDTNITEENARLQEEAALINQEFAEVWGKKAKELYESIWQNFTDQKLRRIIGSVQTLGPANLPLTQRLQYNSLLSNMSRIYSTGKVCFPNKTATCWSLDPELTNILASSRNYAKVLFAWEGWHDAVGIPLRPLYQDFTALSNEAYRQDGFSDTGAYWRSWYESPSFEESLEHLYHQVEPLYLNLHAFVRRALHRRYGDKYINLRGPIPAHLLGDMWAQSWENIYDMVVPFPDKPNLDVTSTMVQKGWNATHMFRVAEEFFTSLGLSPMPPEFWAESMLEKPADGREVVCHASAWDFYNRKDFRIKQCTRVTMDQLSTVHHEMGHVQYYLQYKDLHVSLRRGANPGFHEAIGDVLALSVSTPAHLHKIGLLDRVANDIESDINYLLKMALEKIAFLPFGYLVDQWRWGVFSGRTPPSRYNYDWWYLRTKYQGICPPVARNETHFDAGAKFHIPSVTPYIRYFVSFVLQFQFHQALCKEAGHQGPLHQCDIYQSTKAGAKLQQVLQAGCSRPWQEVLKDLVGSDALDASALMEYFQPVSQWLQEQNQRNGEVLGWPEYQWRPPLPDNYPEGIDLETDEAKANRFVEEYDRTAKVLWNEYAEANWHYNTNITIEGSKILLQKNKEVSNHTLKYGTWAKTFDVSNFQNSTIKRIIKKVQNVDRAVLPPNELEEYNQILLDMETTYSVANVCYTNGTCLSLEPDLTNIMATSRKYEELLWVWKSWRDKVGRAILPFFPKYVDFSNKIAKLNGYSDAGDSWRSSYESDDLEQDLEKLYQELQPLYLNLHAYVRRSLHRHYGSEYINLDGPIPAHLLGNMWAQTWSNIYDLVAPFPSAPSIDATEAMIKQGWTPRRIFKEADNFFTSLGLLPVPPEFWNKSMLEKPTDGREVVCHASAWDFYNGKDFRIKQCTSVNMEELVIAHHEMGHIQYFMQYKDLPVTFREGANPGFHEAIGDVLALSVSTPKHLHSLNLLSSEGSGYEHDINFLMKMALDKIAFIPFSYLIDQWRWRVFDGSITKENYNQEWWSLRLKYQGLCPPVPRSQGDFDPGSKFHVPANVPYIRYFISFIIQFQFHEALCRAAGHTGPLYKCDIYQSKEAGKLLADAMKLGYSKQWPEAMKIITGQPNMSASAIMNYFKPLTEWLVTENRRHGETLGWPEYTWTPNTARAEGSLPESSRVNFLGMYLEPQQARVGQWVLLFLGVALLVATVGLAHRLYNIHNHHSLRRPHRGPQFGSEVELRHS
Kind of assay: Inhibitory activity against angiotensin I converting enzyme. The essentials: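 Rat testis enzyme purified to homogeneity, 0.02 pmol/100 µL final, preincubated 15 min at 37 °C with varied inhibitor levels in 50 mM Tris-HCl pH 8.0. N-Cbz-Phe-His-Leu then added to 0.05 mM final and run 15 min. Stopped with 2 M NaOH, His-Leu measured fluorimetrically (ex 365, em 495 nm) against a His-Leu calibration curve. IC50 as mean ± SEM of three independent determinations, each in triplicate.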

Assay [2] deals with T2, Neprilysin (Oryctolagus cuniculus, UniProt P08049).
T2 sequence (P08049 whole entry): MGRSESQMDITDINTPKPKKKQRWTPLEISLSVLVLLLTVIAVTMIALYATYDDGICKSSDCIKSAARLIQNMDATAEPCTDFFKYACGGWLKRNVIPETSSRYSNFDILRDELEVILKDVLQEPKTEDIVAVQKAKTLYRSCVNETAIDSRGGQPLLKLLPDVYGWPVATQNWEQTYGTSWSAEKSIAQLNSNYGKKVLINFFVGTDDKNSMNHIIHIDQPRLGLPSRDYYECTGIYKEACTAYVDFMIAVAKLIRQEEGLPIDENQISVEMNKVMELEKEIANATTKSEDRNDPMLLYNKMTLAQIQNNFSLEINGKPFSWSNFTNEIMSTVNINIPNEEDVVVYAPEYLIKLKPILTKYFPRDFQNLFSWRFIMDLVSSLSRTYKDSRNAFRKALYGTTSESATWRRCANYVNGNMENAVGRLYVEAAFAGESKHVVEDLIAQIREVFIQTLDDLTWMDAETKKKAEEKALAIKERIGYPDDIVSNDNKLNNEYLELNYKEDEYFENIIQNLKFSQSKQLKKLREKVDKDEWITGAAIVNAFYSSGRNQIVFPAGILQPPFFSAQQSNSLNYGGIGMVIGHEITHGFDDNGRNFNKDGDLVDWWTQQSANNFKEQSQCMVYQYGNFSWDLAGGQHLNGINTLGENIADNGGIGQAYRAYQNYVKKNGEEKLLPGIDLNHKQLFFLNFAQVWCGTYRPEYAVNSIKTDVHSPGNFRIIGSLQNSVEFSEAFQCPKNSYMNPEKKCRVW
Kind of assay: Inhibitory activity was tested against neutral endopeptidase. The essentials:
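Rabbit kidney enzyme purified to homogeneity, 1 pmol/100 µL final, preincubated 15 min at 25 °C with or without rising inhibitor concentrations in 50 mM Tris-HCl pH 7.4. [3H]Tyr-D-Ala2-Leu-enkephalin then added to 20 nM final and run 30 min. Stopped with 0.5 M HCl, tritiated metabolites separated on polystyrene beads. IC50 as mean ± SEM of three independent determinations, each in triplicate.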

For `O=C(O)[C@H](Cc1ccc(O)cc1)NC(=O)[C@H](Cc1ccccc1)NC(=O)[C@@H](S)CCc1ccccc1`, the pIC50 is 8.82 in assay [1] and 7.70 in assay [2].
As to `CC[C@@H](C)[C@H](S)C(=O)N[C@H](C(=O)N[C@@H](Cc1ccc(O)cc1)C(=O)O)C(C)c1ccccc1` (some centres not stated), the pIC50 is 7.48 in assay [1] and 7.49 in assay [2].
For `O=C(O)[C@H](Cc1c[nH]c2ccccc12)NC(=O)[C@H](Cc1ccccc1)NC(=O)[C@@H](S)Cc1ccccc1`, the pIC50 in assay [1] was 8.10; in assay [2] it was 7.30.
Consider `CC[C@@H](C)[C@H](NC(=O)[C@@H](S)C(C)C)C(=O)N[C@@H](Cc1ccc(O)cc1)C(=O)O`, for which the pIC50 is 9.59 in assay [1] and 8.85 in assay [2].
Take `CC(C)[C@H](NC(=O)[C@@H](S)Cc1ccccc1)C(=O)N1CC(O)CC1C(=O)O` (some centres not stated): the pIC50 was 7.00 in assay [1] and 7.20 in assay [2].
On the same counts, the results for `C[C@H](NC(=O)[C@@H](S)Cc1ccccc1)C(=O)N1CCCCC1C(=O)O` (some centres not stated) are 8.80 and 8.02.
For the compound `C=C(C)[C@@H]1CC[C@]2(C(=O)N[C@H](C(=O)O)[C@@H](C)CC)CC[C@]3(C)[C@H](CC[C@@H]4[C@@]5(C)CC[C@H](O)C(C)(C)[C@@H]5CC[C@]43C)[C@@H]12`, the pIC50 was 8.20 in assay [1] and 8.26 in assay [2].
Turning to `C[C@H](NC(=O)[C@H](Cc1ccccc1)NC(=O)[C@@H](S)Cc1ccccc1)C(=O)O`, the results for the pIC50 in assay [1] and in assay [2] were 8.15 and 8.64, respectively.
With `O=C(O)[C@H](CSCc1ccccc1)NC(=O)[C@H](Cc1ccccc1)NC(=O)[C@@H](S)Cc1ccccc1`, the pIC50 in assay [1] was 7.85; in assay [2], 7.40.
With `O=C(O)[C@H](Cc1ccc(O)cc1)NC(=O)[C@H](Cc1ccccc1)NC(=O)[C@@H](S)Cc1ccccc1`, the pIC50 in assay [1] was 8.25; in assay [2], 8.54.
Consider `C[C@H](NC(=O)[C@@H](S)CCc1ccccc1)C(=O)N1CCCC1C(=O)O` (some centres not stated), for which the values for the pIC50 in assay [1] and in assay [2] were 9.46 and 7.70, respectively.
Turning to `CCCC[C@H](NC(=O)[C@@H](S)Cc1ccccc1)C(=O)N[C@@H](Cc1ccc(O)cc1)C(=O)O`, the values for the pIC50 in assay [1] and in assay [2] were 8.40 and 8.55, respectively.
With `CC[C@H](C)[C@H](NC(=O)[C@@H](S)Cc1ccccc1)C(=O)N[C@@H](Cc1ccc(O)cc1)C(=O)O`, the pIC50 was 8.60 in assay [1] and 8.52 in assay [2].
In the same order, the values of `CC[C@H](C)[C@H](S)C(=O)N[C@H](C(=O)N[C@@H](Cc1ccc(O)cc1)C(=O)O)C(C)C` are 8.72 and 8.28.
`O=C(O)[C@H](Cc1cccc2ccccc12)NC(=O)[C@H](Cc1ccccc1)NC(=O)[C@@H](S)Cc1ccccc1`: the pIC50 in assay [1] was 7.30; in assay [2] it was 6.92.
Regarding `CC[C@@H](C)[C@H](NC(=O)[C@@H](S)c1ccccc1)C(=O)N1CCCC1C(=O)O` (some centres not stated), the values for the pIC50 in assay [1] and in assay [2] were 7.55 and 6.89, respectively.
